For data set [1], the system named is Mus musculus. Put plainly: Inhibition of PTEN expression in Balb/C mouse kidney assessed as increase in mRNA levels at 8.25 mg/kg, ip administered thrice a week for 2 weeks measured 48 hrs after last dose […]. More on the design: dose 8.25 mg/kg. It counts as functional, organism-based. The procedure, abridged: (§1)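 Male Balb/c mice, n=4 per group, dosed i.p. in PBS and sacrificed 48 h after last dose. Liver, kidney and adipose tissue homogenised at once in 4 M guanidine isothiocyanate, 25 mM EDTA, 50 mM Tris-HCl pH 6. RNA purified on columns and run by fluorescence-based quantitative RT-PCR. Target transcript levels normalised to cyclophilin A and expressed relative to saline-treated controls.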

Data set [2] concerns Mus musculus. Put plainly: Inhibition of PTEN expression in Balb/C mouse adipose tissue assessed as increase in mRNA levels at 8.25 mg/kg, ip administered thrice a week for 2 weeks measured 48 hrs after last dose by […]. It is filed as functional, organism-based. Details: dose 8.25 mg/kg. The method, boiled down: as §1
In general terms: A western blot detects proteins with antibodies after separation by electrophoresis.

Data set [3] relates to Mus musculus. Put plainly: Acute toxicity in Balb/C mouse assessed as reduction in body weight at 8.5 mg/kg, ip administered thrice a week for 2 weeks measured 48 hrs after last dose. It counts as organism-based. More on the design: dose 8.5 mg/kg, route intraperitoneal. The following applies: in vivo. The method, boiled down: (§2)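 Male Balb/c mice aged 6–8 weeks, n=4 per group, dosed i.p. with compound suspended in PBS and filter sterilized, 10 ul/g body weight. Body weight tracked throughout the live phase. Under isoflurane anaesthesia, terminal cardiac-puncture bleed; serum taken for transaminases and other chemistries. Sacrifice by cervical dislocation 48 h after last dose, with liver and spleen weighed at necropsy. Kidneys examined by histopathology.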

The test system of data set [4] is Mus musculus. The experiment in a line: Acute toxicity in Balb/C mouse assessed as reduction in body weight at 33 mg/kg, ip administered thrice a week for 2 weeks measured 48 hrs after last dose. It counts as organism-based. Details: dose 33 mg/kg, route intraperitoneal. As to conditions: in vivo. The procedure, abridged: as §2
For data set [5], the system named is Mus musculus. The experiment in a line: Inhibition of PTEN expression in Balb/C mouse liver assessed as increase in mRNA levels at 8.25 mg/kg, ip administered thrice a week for 2 weeks measured 48 hrs after last dose […]. It is filed as functional, organism-based. More on the design: dose 8.25 mg/kg. The method, boiled down:
as §1

The test system of data set [6] is Mus musculus. The experiment in a line: Inhibition of PTEN expression in Balb/C mouse kidney assessed as increase in mRNA levels at 33 mg/kg, ip administered as single dose measured 48 hrs after last dose […]. It counts as functional, organism-based. More on the design: dose 33 mg/kg. The procedure, abridged:
as §1

The subject of data set [7] is Mus musculus. Put plainly: Acute toxicity in Balb/C mouse assessed as necrosis in kidney at 33 mg/kg, ip administered thrice a week for 2 weeks measured 48 hrs after last dose. It counts as organism-based. More on the design: dose 33 mg/kg, route intraperitoneal. The following applies: in vivo. The method, boiled down: as §2
Data set [8] relates to Mus musculus. Put plainly: Acute toxicity in Balb/C mouse assessed as necrosis in kidney at 8.5 mg/kg, ip administered thrice a week for 2 weeks measured 48 hrs after last dose. The following applies: in vivo. It is filed as organism-based. More on the design: dose 8.5 mg/kg, route intraperitoneal. The procedure, abridged: as §2

Calls of active or inactive are those of the source. The rule behind the calls is not given here.

Consider `Cc1cn(CC(=O)N(CCNC(=O)CN(CCNC(=O)[C@H](CCCCN)N(CCNC(=O)CNC(=O)[C@@H](CCCCN)NC(=O)[C@@H](CCCCN)NC(=O)[C@@H](C)NC(=O)[C@@H](CC(C)C)NC(=O)[C@@H](CCCCN)NC(=O)[C@@H](CC(C)C)NC(=O)[C@@H](C)NC(=O)[C@@H](C)NC(=O)[C@@H](CCCCN)NC(=O)[C@@H](CC(C)C)NC(=O)[C@@H](CC(C)C)NC(=O)[C@@H](CCCCN)NC(=O)[C@H](N)CCCCN)C(=O)Cn2cc(C)c(=O)[nH]c2=O)C(=O)Cn2ccc(N)nc2=O)CC(=O)NCCN(CC(=O)NCCN(CC(=O)NCCN(CC(=O)NCCN(CC(=O)NCCN(CC(=O)NCCN(CC(=O)NCCN(CC(=O)NCCN(CC(=O)NCCN(CC(=O)NCCN(CC(=O)NCCN(CC(=O)NCCN(CC(=O)NCCN(CC(=O)N[C@@H](CCCCN)C(N)=O)C(=O)Cn2cnc3c(N)ncnc32)C(=O)Cn2ccc(N)nc2=O)C(=O)Cn2cnc3c(N)ncnc32)C(=O)Cn2cc(C)c(=O)[nH]c2=O)C(=O)Cn2ccc(N)nc2=O)C(=O)Cn2cc(C)c(=O)[nH]c2=O)C(=O)Cn2cnc3c(N)ncnc32)C(=O)Cn2ccc(N)nc2=O)C(=O)Cn2cnc3c(N)ncnc32)C(=O)Cn2ccc(N)nc2=O)C(=O)Cn2cnc3c(=O)[nH]c(N)nc32)C(=O)Cn2cnc3c(N)ncnc32)C(=O)Cn2ccc(N)nc2=O)c(=O)[nH]c1=O`, for which the result in data set [1], in data set [2], in data set [5] and in data set [6] was inactive. Moreover, the Activity result in data set [3], in data set [4], in data set [7] and in data set [8] was “Toxic” throughout.

(Values after ChEMBL document CHEMBL1155469, “Peptide nucleic acids conjugated to short basic peptides show improved pharmacokinetics and antisense activity in adipose tissue” (J Med Chem, 2010).)
